Reference: ChEMBL document CHEMBL5661979, “Pharmacological inhibition of BMK1 suppresses tumor growth through promyelocytic leukemia protein” (Cancer Cell, 2010)
Calls of active or inactive are those of the source. The rule behind the calls is not given here.

Experiments:
[1] = target: Dual specificity mitogen-activated protein kinase kinase 6 (Homo sapiens, UniProt P52564); assay: Inhibition of MAP2K6 in human HeLa cells lysate pre incubated for 15 mins followed by ATP acyl phosphate probe addition and measured after 10 mins by LC-MS/MS analysis; type: subcellular
[2] = target: T1, Phosphatidylinositol 5-phosphate 4-kinase type-2 alpha (Homo sapiens) (UniProt P48426); assay: Inhibition of PIP5K2A LIP site in human HeLa cells lysate at 50 uM pre incubated for 15 mins followed by ADP acyl phosphate probe addition and measured after 10 mins by LC-MS/MS analysis relative to control; type: subcellular; details: time 25.0 min
T1 sequence (whole entry): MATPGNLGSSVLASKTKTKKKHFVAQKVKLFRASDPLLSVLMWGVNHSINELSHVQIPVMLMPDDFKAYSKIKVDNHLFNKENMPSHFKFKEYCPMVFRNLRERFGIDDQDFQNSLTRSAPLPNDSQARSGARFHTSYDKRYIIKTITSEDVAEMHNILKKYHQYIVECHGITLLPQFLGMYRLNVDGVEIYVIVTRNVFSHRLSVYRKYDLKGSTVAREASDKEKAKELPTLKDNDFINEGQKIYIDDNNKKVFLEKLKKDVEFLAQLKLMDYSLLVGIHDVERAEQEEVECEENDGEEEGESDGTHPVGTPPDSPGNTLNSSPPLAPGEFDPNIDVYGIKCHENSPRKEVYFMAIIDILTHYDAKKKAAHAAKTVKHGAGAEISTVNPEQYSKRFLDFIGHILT

[3] = target: Interferon-induced, double-stranded RNA-activated protein kinase (Homo sapiens, UniProt P19525); assay: Inhibition of PKR in human HeLa cells lysate at 2 uM pre incubated for 15 mins followed by ADP acyl phosphate probe addition and measured after 10 mins by LC-MS/MS analysis relative to control; type: subcellular; details: time 25.0 min
[4] = target: Activated CDC42 kinase 1 (Homo sapiens, UniProt Q07912); assay: Inhibition of ACK1 in human HeLa cells lysate at 50 uM pre incubated for 15 mins followed by ADP acyl phosphate probe addition and measured after 10 mins by LC-MS/MS analysis relative to control; type: subcellular; details: time 25.0 min
How it was run: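 HeLa cell lysates (5 mg/mL total protein) were preincubated with inhibitor at 0, 0.8, 2, 10 or 50 μM for 15 min. ATP or ADP acylphosphate probe was then added (5 μM final) for 10 min, and reactions were stopped with urea. Up to four fragment ions per kinase probe-peptide were quantified by targeted MS. % inhibition was taken relative to untreated lysate. Run in duplicate.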

[5] = system: HeLa; assay: Antitumor activity against human HeLa cells xenografted in NOD/SCID mouse assessed as reduction tumor growth at 50 mg/kg, ip administered on day 14 post implantation measured after 28 days; type: functional, organism-based; details: time 14.0 day
How it was run: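 HeLa cells (5×10^5, in DMEM) were injected s.c. into the right flank of 6-week-old Nod/Scid mice on day 0. Dosing was 50 mg/kg i.p. twice daily, starting on day 1, 7 or 14 and continuing to day 28; controls received carrier. 6 mice per treated group. Tumors were measured every 2–3 days.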

[6] = target: Tyrosine-protein kinase Lyn (Homo sapiens, UniProt P07948); assay: Inhibition of LYN in human HeLa cells lysate at 50 uM pre incubated for 15 mins followed by ATP acyl phosphate probe addition and measured after 10 mins by LC-MS/MS analysis relative to control; type: subcellular; details: time 25.0 min
[7] = target: ALK tyrosine kinase receptor (Homo sapiens) (UniProt Q9UM73); assay: Inhibition of ALK (unknown origin) assessed as remaining activity at 10 uM by ATP-competition binding assay relative to control
[8] = target: 3-phosphoinositide-dependent protein kinase 1 (Homo sapiens, UniProt O15530); assay: Inhibition of PDK1 in human HeLa cells lysate pre incubated for 15 mins followed by ADP acyl phosphate probe addition and measured after 10 mins by LC-MS/MS analysis; type: subcellular
[9] = target: Glycogen synthase kinase-3 beta (Homo sapiens, UniProt P49841); assay: Inhibition of GSK3B isoform 2 in human HeLa cells lysate at 50 uM pre incubated for 15 mins followed by ADP acyl phosphate probe addition and measured after 10 mins by LC-MS/MS analysis relative to control; type: subcellular; details: time 25.0 min
[10] = target: RPS6KA1/RPS6KA2/RPS6KA3 (Homo sapiens, UniProt P51812+Q15349+Q15418); assay: Inhibition of RSK1/RSK2/RSK3 domain 1 in human HeLa cells lysate pre incubated for 15 mins followed by ADP acyl phosphate probe addition and measured after 10 mins by LC-MS/MS analysis; type: subcellular
[11] = target: Tyrosine-protein kinase receptor UFO (Homo sapiens, UniProt P30530); assay: Inhibition of AXL in human HeLa cells lysate pre incubated for 15 mins followed by ADP acyl phosphate probe addition and measured after 10 mins by LC-MS/MS analysis; type: subcellular
How it was run: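 KiNativ-type profiling in HeLa lysate (5 mg/mL total protein). Lysate preincubated 15 min with inhibitor at 50, 10, 2, 0.8 or 0 μM, then ATP or ADP acylphosphate probe added (5 μM final) for 10 min. Reaction stopped with urea and analysed by targeted MS, using up to four fragment ions per kinase peptide-probe conjugate. % inhibition calculated against untreated lysate. Duplicate reactions.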

[12] = Inhibition of MSK1/2 domain 1 in human HeLa cells lysate at 2 uM pre incubated for 15 mins followed by ATP acyl phosphate probe addition and measured after 10 mins by LC-MS/MS analysis relative to control; details: 25 min, condition cancer
[13] = target: Ribosomal protein S6 kinase alpha-3 (Homo sapiens, UniProt P51812); assay: Inhibition of RSK2 domain 1 in human HeLa cells lysate at 50 uM pre incubated for 15 mins followed by ADP acyl phosphate probe addition and measured after 10 mins by LC-MS/MS analysis relative to control; type: subcellular; details: time 25.0 min
[14] = target: Serine/threonine-protein kinase tousled-like 2 (Homo sapiens, UniProt Q86UE8); assay: Inhibition of TLK2 in human HeLa cells lysate at 2 uM pre incubated for 15 mins followed by ADP acyl phosphate probe addition and measured after 10 mins by LC-MS/MS analysis relative to control; type: subcellular; details: time 25.0 min
[15] = target: T2, EKC/KEOPS complex subunit TP53RK (Homo sapiens) (UniProt Q96S44); assay: Inhibition of PRPK in human HeLa cells lysate at 2 uM pre incubated for 15 mins followed by ATP acyl phosphate probe addition and measured after 10 mins by LC-MS/MS analysis relative to control; type: subcellular; details: time 25.0 min
T2 sequence (whole entry): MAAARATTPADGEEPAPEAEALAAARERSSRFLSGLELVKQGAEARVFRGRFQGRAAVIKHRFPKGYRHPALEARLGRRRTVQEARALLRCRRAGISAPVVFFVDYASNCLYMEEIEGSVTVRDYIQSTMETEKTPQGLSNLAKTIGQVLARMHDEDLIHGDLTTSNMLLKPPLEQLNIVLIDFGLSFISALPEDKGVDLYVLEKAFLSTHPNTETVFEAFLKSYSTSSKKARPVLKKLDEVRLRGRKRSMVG

[16] = target: Serine/threonine-protein kinase 3/4 (Homo sapiens) (UniProt Q13043+Q13188); assay: Inhibition of MST1/2 in human HeLa cells lysate at 50 uM pre incubated for 15 mins followed by ATP acyl phosphate probe addition and measured after 10 mins by LC-MS/MS analysis relative to control; type: subcellular; details: time 25.0 min
Serine/threonine-protein kinase 3/4 (Homo sapiens), sequence (Q13043 whole entry, looked up): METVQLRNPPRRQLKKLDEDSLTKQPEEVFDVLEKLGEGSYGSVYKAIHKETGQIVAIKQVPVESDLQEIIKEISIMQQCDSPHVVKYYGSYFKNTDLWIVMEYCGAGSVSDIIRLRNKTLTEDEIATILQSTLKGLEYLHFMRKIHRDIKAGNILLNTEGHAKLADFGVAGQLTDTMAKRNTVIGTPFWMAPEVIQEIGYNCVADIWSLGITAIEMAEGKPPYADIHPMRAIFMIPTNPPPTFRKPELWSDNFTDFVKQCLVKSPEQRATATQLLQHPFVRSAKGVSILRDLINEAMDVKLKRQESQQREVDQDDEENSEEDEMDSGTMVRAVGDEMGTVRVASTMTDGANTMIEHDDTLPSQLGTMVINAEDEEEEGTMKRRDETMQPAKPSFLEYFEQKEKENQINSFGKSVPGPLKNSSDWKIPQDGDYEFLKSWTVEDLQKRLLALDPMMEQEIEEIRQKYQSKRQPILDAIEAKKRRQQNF
Serine/threonine-protein kinase 3/4 (Homo sapiens), sequence (Q13188 whole entry, looked up): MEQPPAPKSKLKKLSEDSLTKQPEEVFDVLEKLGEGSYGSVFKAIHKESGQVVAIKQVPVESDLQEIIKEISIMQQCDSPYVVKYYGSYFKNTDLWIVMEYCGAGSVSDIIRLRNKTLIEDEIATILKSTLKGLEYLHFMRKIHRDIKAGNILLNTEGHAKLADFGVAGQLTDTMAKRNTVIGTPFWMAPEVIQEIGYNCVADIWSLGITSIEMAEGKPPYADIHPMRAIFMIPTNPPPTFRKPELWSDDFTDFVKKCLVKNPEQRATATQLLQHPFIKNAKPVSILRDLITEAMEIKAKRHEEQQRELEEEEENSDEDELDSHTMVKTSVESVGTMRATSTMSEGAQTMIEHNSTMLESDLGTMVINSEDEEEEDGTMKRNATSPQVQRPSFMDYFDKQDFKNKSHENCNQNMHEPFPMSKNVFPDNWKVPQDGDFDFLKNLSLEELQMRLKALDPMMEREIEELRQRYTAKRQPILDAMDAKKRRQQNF

Serine/threonine-protein kinase tousled-like 2, sequence (Q86UE8 whole entry, looked up): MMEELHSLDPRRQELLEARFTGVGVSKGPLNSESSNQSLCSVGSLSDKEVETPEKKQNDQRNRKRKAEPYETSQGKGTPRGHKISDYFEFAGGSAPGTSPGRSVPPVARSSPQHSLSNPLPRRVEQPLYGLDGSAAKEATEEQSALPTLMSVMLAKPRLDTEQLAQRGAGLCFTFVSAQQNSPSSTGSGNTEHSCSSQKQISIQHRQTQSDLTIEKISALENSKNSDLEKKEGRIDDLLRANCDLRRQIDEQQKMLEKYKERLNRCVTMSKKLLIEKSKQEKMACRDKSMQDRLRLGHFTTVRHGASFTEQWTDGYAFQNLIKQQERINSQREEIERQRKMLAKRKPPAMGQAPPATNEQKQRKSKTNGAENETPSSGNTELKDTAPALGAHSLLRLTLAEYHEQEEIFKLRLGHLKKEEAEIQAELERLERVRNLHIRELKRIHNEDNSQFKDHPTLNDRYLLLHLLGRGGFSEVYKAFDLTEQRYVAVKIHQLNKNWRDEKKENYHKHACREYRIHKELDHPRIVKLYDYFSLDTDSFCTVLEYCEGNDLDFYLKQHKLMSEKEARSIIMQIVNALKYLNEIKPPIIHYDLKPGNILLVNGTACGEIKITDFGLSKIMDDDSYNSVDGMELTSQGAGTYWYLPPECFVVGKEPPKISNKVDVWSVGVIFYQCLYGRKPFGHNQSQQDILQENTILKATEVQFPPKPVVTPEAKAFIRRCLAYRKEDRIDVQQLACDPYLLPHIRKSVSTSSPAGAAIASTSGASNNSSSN
ALK tyrosine kinase receptor (Homo sapiens), sequence (Q9UM73 19-1620 limits assumed): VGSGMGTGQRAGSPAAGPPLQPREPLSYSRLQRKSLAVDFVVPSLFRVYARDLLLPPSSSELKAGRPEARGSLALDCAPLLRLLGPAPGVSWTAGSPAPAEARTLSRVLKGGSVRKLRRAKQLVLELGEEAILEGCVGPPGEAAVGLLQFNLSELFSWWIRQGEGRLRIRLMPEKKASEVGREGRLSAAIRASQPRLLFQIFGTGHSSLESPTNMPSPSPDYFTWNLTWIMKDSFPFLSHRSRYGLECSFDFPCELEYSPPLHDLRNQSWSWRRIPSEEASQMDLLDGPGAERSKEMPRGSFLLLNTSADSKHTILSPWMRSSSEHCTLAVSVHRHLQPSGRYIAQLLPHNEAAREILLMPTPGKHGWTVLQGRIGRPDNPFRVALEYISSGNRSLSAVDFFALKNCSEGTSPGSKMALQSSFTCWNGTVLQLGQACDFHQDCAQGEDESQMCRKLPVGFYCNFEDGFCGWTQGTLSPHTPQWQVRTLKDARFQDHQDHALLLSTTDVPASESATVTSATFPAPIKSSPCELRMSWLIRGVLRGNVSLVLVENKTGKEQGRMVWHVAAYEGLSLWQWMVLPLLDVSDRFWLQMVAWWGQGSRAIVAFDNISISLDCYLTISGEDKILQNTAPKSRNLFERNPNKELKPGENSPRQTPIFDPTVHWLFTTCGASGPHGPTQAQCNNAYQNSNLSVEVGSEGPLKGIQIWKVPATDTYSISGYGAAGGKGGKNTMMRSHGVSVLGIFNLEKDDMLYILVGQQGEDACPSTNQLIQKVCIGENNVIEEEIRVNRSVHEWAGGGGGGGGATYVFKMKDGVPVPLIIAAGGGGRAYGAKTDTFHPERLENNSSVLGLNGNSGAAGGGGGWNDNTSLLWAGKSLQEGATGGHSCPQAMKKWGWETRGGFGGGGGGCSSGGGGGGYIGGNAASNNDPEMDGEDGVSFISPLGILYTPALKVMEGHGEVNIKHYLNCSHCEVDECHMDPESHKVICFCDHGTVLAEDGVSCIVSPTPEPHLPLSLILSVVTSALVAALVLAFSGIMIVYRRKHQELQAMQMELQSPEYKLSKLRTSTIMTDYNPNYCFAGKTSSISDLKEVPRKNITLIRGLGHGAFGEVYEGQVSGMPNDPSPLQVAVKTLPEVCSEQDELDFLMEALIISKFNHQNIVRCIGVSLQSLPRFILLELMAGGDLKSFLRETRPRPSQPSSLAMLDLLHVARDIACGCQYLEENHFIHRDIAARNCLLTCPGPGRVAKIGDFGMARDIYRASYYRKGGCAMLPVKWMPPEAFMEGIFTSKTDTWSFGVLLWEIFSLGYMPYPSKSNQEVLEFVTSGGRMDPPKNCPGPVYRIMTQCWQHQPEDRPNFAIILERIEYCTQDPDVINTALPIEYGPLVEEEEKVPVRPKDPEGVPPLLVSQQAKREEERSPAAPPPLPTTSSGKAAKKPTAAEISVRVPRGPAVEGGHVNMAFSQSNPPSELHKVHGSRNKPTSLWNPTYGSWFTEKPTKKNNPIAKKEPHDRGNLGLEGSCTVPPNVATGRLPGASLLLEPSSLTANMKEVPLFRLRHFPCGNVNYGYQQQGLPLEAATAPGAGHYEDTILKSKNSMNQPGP
Glycogen synthase kinase-3 beta, sequence (P49841 whole entry, looked up, the tested form may be a part, canonical isoform): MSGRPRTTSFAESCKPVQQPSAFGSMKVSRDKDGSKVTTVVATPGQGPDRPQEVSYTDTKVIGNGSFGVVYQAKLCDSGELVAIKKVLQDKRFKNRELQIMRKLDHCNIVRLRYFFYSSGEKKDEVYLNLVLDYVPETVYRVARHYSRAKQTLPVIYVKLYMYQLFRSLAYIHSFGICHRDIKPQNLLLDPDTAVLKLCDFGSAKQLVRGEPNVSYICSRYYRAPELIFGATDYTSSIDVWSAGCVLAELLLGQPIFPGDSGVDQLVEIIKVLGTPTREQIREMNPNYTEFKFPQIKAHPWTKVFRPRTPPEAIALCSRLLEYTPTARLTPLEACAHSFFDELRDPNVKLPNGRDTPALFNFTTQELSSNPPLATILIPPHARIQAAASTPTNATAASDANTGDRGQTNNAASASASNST
Ribosomal protein S6 kinase alpha-3, sequence (P51812 whole entry, the tested form may be a part): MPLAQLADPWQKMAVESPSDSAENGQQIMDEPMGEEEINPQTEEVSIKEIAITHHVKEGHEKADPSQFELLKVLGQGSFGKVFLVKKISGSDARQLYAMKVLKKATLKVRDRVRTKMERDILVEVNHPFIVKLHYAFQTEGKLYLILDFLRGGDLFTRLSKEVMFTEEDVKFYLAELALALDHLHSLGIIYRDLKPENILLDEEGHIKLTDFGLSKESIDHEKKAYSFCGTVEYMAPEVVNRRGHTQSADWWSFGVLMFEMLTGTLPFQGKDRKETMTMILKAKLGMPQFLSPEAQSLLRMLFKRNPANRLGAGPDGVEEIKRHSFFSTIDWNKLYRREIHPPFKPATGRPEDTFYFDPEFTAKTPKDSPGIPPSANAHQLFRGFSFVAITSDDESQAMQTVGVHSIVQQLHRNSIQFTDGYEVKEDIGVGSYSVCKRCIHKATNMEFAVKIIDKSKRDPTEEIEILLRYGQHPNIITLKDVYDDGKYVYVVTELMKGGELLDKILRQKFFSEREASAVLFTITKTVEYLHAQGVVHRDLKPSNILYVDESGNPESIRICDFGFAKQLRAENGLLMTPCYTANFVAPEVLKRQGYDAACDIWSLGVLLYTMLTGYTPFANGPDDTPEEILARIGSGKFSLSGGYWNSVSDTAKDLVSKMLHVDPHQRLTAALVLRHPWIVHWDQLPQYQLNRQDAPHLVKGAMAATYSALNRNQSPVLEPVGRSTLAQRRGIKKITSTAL
Dual specificity mitogen-activated protein kinase kinase 6, sequence (P52564 whole entry): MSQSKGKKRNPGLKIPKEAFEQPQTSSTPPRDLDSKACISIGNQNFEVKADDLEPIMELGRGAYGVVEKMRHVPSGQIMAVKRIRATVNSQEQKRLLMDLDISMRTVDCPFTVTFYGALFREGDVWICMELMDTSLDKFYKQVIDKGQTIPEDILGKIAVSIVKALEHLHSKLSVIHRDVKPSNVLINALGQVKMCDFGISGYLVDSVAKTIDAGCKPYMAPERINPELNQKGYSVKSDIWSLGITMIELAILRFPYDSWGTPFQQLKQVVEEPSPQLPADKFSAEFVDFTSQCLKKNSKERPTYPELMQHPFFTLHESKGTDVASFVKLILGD

`CCOc1cc(N2CCC(O)CC2)ccc1Nc1ncc2c(n1)N(C)c1ccccc1C(=O)N2C` gave an IC50 [1] of over 50 µM, an inhibition [2] of 15.1% and an inhibition [3] of 8.4%. The inhibition [4] was 71.5%, the Activity [5] was “Active” and the inhibition [6] was -5.2%. It also gave an Activity [7] of 29%, an IC50 [8] of over 50 µM and an inhibition [9] of 5.1%. It also gave an IC50 [10] of over 50 µM, an IC50 [11] of over 50 µM and an inhibition at 2 µM [12] of -4.6%. The inhibition [13] was -4.3%, the inhibition [14] was 7.3% and the inhibition [15] was 10.2%. For the same compound, the inhibition [16] was 11.3%.
